Experimental data: PMC9989852 (Food and chemical toxicology : an international journal …, 2022)
“And” between values parts separate entries of the source, which are not always exact repeats. Equal entries are not always repeated.

Experiments:
Type in all cases: in vivo, B6C3F1 mice
ear pinna [1] = experiment: Skin; details: dermal, 28 days
Method in brief: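 Female B6C3F1 mice (5/group) received 25 μl/ear daily to the dorsal ears in acetone. About 24 h after the last dose, tissues went into RPMI: both auricular dLNs, half spleen and one ear pinna. Single-cell suspensions were acquired on an LSR II, with populations gated per supplemental strategy and FMO gating controls. Results are mean ± SE, n=5, by one-way ANOVA.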

ear pinna [2] = experiment: Ear; details: dermal, 28 days, mice affected of 5
Method in brief: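 Female B6C3F1 mice (5/group) received 25 μl/ear on the dorsal ear surfaces daily, with acetone as vehicle. Tissues were formalin-fixed about 24 h after the last dose: liver remainder, half spleen, right kidney and half ear pinna. Sections were paraffin-embedded, cut at 5 μm and stained with H&E. A veterinary pathologist read them per STP guideline and graded 1 (minimal) to 5 (severe) by extent.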

[3] = PFAS concentration in pooled urine; details: 5%, dermal, 28 days; 5 pooled samples
Method in brief: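 Urine was caught in a weigh boat as it was excreted during CO2 euthanasia, about 24 h after the final daily ear dose (25 μl/ear, acetone vehicle; female B6C3F1 mice). The 5 mice per group were pooled, with variable volume. Samples underwent solid-phase extraction and LC/MS/MS, as linear isomer for short-chain analytes and linear plus branched for the comparator. Each group gave a single value without statistics.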

O=C(O)C(F)(F)C(F)(F)C(F)(F)C(F)(F)C(F)(F)F [PFHxA, perfluorohexanoic acid]
Ear CD4^+ cell number (ear pinna [1]; 1.25%): 2.40 ± 0.36 × 10^3 | Ear CD4^+ frequency (ear pinna [1]; 1.25%): 3.34 ± 0.09% | Ear CD8^+ cell number (ear pinna [1]; 1.25%): 3.38 ± 2.57 × 10^2 | Ear CD8^+ frequency (ear pinna [1]; 1.25%): 0.48 ± 0.37% | Ear CD45^+ cell number (ear pinna [1]; 1.25%): 7.21 ± 1.13 × 10^4 | Ear CD45^+ frequency (ear pinna [1]; 1.25%): 8.51 ± 0.85% | Ear CD lib- F4/80+ DCs cell number (ear pinna [1]; 1.25%): 5.74 ± 0.72 × 10^2 | Ear CDllb + F4/80+ DCs cell number (ear pinna [1]; 1.25%): 22.30 ± 3.03 × 10^2 | Ear CDllb- F4/80+ DCs frequency (ear pinna [1]; 1.25%): 0.87 ± 0.14% | Ear CDllb- F4/80-DCs cell number (ear pinna [1]; 1.25%): 1.47 ± 0.24 × 10^3 | Ear CDllb- F4/80-DCs frequency (ear pinna [1]; 1.25%): 2.05 ± 0.05 % | Ear Dendritic Cells cell number (ear pinna [1]; 1.25%): 4.99 ± 0.68 × 10^3 | Ear Dendritic Cells frequency (ear pinna [1]; 1.25%): 7.09 ± 0.33% | Ear Eosinophils cell number (ear pinna [1]; 1.25%): 2.77 ± 0.56 × 10^3 | Ear Eosinophils frequency (ear pinna [1]; 1.25%): 3.82 ± 0.34% | Ear NK cell number (ear pinna [1]; 1.25%): 4.76 ± 0.96 × 10^2 | Ear NK frequency (ear pinna [1]; 1.25%): 0.66 ± 0.07% | Ear Neutrophils cell number (ear pinna [1]; 1.25%): 1.18 ± 0.22 × 10^2 | Ear Neutrophils frequency (ear pinna [1]; 1.25%): 0.17 ± 0.02% | Ear Total Cellularity (ear pinna [1]; 1.25%): 0.83 ± 0.09 × 10^6 | Ear CD4^+ cell number (ear pinna [1]; 2.5%): 5.01 ± 0.60 × 10^3 | Ear CD4^+ frequency (ear pinna [1]; 2.5%): 5.05 ± 0.25 % | Ear CD8^+ cell number (ear pinna [1]; 2.5%): 1.91 ± 0.23 × 10^2 | Ear CD8^+ frequency (ear pinna [1]; 2.5%): 0.19 ± 0.02% | Ear CD45^+ cell number (ear pinna [1]; 2.5%): 9.82 ± 0.79 × 10^4 | Ear CD45^+ frequency (ear pinna [1]; 2.5%): 10.91 ± 1.00 % | Ear CD lib- F4/80+ DCs cell number (ear pinna [1]; 2.5%): 6.58 ± 0.67 × 10^2 | Ear CDllb + F4/80+ DCs cell number (ear pinna [1]; 2.5%): 35.80 ± 2.66 × 10^2 | Ear CDllb- F4/80+ DCs frequency (ear pinna [1]; 2.5%): 0.67 ± 0.05% | Ear CDllb- F4/80-DCs cell number (ear pinna [1]; 2.5%): 2.82 ± 0.24 × 10^3 | Ear CDllb- F4/80-DCs frequency (ear pinna [1]; 2.5%): 2.89 ± 0.19% | Ear Dendritic Cells cell number (ear pinna [1]; 2.5%): 9.09 ± 0.72 × 10^3 | Ear Dendritic Cells frequency (ear pinna [1]; 2.5%): 9.30 ± 0.47% | Ear Eosinophils frequency (ear pinna [1]; 2.5%): 7.59 ± 0.65 % | Ear NK cell number (ear pinna [1]; 2.5%): 6.45 ± 0.60 × 10^2 | Ear NK frequency (ear pinna [1]; 2.5%): 0.66 ± 0.04% | Ear Neutrophils cell number (ear pinna [1]; 2.5%): 4.94 ± 1.24 × 10^2 | Ear Neutrophils frequency (ear pinna [1]; 2.5%): 0.51 ± 0.13% | Ear Total Cellularity (ear pinna [1]; 2.5%): 0.91 ± 0.05 × 10^6 | Ear CD4^+ cell number (ear pinna [1]; 5%): 6.11 ± 1.17 × 10^3 | Ear CD4^+ frequency (ear pinna [1]; 5%): 5.29 ± 0.32 % | Ear CD8^+ cell number (ear pinna [1]; 5%): 2.15 ± 0.46 × 10^2 | Ear CD8^+ frequency (ear pinna [1]; 5%): 0.20 ± 0.04% | Ear CD45^+ cell number (ear pinna [1]; 5%): 11.50 ± 2.03 × 10^4 | Ear CD45^+ frequency (ear pinna [1]; 5%): 11.22 ± 1.00 % | Ear CD lib- F4/80+ DCs cell number (ear pinna [1]; 5%): 4.22 ± 0.49 × 10^2 | Ear CDllb + F4/80+ DCs cell number (ear pinna [1]; 5%): 48.30 ± 7.74 × 10^2 | Ear CDllb- F4/80+ DCs frequency (ear pinna [1]; 5%): 0.39 ± 0.03 % | Ear CDllb- F4/80-DCs cell number (ear pinna [1]; 5%): 2.90 ± 0.54 × 10^3 | Ear CDllb- F4/80-DCs frequency (ear pinna [1]; 5%): 2.51 ± 0.14% | Ear Dendritic Cells cell number (ear pinna [1]; 5%): 10.10 ± 1.77 × 10^3 | Ear Dendritic Cells frequency (ear pinna [1]; 5%): 8.88 ± 0.39% | Ear Eosinophils cell number (ear pinna [1]; 5%): 9.87 ± 1.78 × 10^3 | Ear Eosinophils frequency (ear pinna [1]; 5%): 8.60 ± 0.38 % | Ear NK cell number (ear pinna [1]; 5%): 9.94 ± 2.21 × 10^2 | Ear NK frequency (ear pinna [1]; 5%): 0.85 ± 0.09 % | Ear Neutrophils frequency (ear pinna [1]; 5%): 1.13 ± 0.23 % | Ear Total Cellularity (ear pinna [1]; 5%): 0.99 ± 0.11 × 10^6 | Ear: Degeneration/regeneration, cartilage, focal, Mild (incidence) (ear pinna [2]; 1.25%): 0 | Ear: Fibrosis, dermis, focal, Minimal (incidence) (ear pinna [2]; 1.25%): 0 | Ear: Hyperkeratosis, epidermis, focal, Mild (incidence) (ear pinna [2]; 1.25%): 0 | Ear: Hyperkeratosis, epidermis, focal, Minimal (incidence) (ear pinna [2]; 1.25%): 1 | Ear: Hyperplasia, epidermis, focal, Mild (incidence) (ear pinna [2]; 1.25%): 0 | Ear: Hyperplasia, epidermis, focal, Minimal (incidence) (ear pinna [2]; 1.25%): 5/5 and 5 | Ear: Inflammation, mixed cell, dermis, Minimal (incidence) (ear pinna [2]; 1.25%): 0 | Ear: Inflammation, mononuclear cell, dermis, Minimal (incidence) (ear pinna [2]; 1.25%): 0 | Ear: Necrosis, epidermis, multifocal, Minimal (incidence) (ear pinna [2]; 1.25%): 0 | Ear: Degeneration/regeneration, cartilage, focal, Mild (incidence) (ear pinna [2]; 2.5%): 0 | Ear: Fibrosis, dermis, focal, Minimal (incidence) (ear pinna [2]; 2.5%): 0 | Ear: Hyperkeratosis, epidermis, focal, Mild (incidence) (ear pinna [2]; 2.5%): 0 | Ear: Hyperkeratosis, epidermis, focal, Minimal (incidence) (ear pinna [2]; 2.5%): 4/5 and 4 | Ear: Hyperplasia, epidermis, focal, Mild (incidence) (ear pinna [2]; 2.5%): 0 | Ear: Hyperplasia, epidermis, focal, Minimal (incidence) (ear pinna [2]; 2.5%): 5/5 and 5 | Ear: Inflammation, mixed cell, dermis, Minimal (incidence) (ear pinna [2]; 2.5%): 0 | Ear: Inflammation, mononuclear cell, dermis, Minimal (incidence) (ear pinna [2]; 2.5%): 0 | Ear: Necrosis, epidermis, multifocal, Minimal (incidence) (ear pinna [2]; 2.5%): 0 | Ear: Degeneration/regeneration, cartilage, focal, Mild (incidence) (ear pinna [2]; 5%): 1 | Ear: Fibrosis, dermis, focal, Minimal (incidence) (ear pinna [2]; 5%): 5/5 and 5 | Ear: Hyperkeratosis, epidermis, focal, Mild (incidence) (ear pinna [2]; 5%): 3/5 and 3 | Ear: Hyperkeratosis, epidermis, focal, Minimal (incidence) (ear pinna [2]; 5%): 2/5 and 2 | Ear: Hyperplasia, epidermis, focal, Mild (incidence) (ear pinna [2]; 5%): 4/5 and 4 | Ear: Hyperplasia, epidermis, focal, Minimal (incidence) (ear pinna [2]; 5%): 1 | Ear: Inflammation, mixed cell, dermis, Minimal (incidence) (ear pinna [2]; 5%): 4/5 and 4 | Ear: Inflammation, mononuclear cell, dermis, Minimal (incidence) (ear pinna [2]; 5%): 0 | Ear: Necrosis, epidermis, multifocal, Minimal (incidence) (ear pinna [2]; 5%): 0 | urine PFAS concentration [3]: 1700 µg/mL
